Hits are enriched below; roughly 3.7% of the tested compounds scored in any of these assays.
RBBP9 inh = blocks human serine hydrolase RBBP9 | recombinant RBBP9, FP-Rh probe fluorescence polarization | inhibition, % at 7.94 µM | hit rate 0.2% among 220,000;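 active means inhibition above the campaign mean of all tested compounds plus 3 SD, cut at about 14% in these data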;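 further: plate controls were DMSO wells with RBBP9 for no effect and wells lacking RBBP9 protein for full effect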
Target sequence (O75884 whole entry, looked up): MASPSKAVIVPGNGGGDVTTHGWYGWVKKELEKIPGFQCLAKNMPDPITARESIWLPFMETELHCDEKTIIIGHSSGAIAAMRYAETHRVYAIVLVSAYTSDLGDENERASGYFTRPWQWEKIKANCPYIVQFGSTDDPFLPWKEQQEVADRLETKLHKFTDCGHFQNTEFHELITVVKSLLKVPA
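System: RBBP9 protein / Quantity: 2.5 µM RBBP9 dispensing solution, before mixing / Also added: Serine-hydrolase probe FP-Rh, 375 nM pre-mixing / Dosing: 7.94 µM single dose, 0.794% DMSO / Timing: enzyme-compound preincubation 30 min, then probe labeling 45 min, 25 °C / Signal: FP readout at 525/598 nm / Controls: DMSO-treated enzyme wells and wells lacking RBBP9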
eIF4E 4G PPI = inhibitors of eIF4E and eIF4G interaction in translation initiation; P63073+Q04637; TR-FRET eIF4E-eIF4GI(517-606) binding, 2 h; inhibition, % at 21.7 µM; hit rate 0.37% among 220,000; AID 782;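 further: 0% = full FRET control wells and 100% = background wells lacking eIF4GI fragment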
NCF1 inh = blocks human p47phox regulatory protein of NADPH oxidases | P14598 | p47phox/p22phox peptide binding, fluorescence polarization, 2 h | hit rate 0.53% among 220,000 | inhibition, % at 24.7 µM | AID 1274;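 further: 0% = p47phox with labelled peptide and 100% = labelled peptide alone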
14-3-3 Bad inh = disrupts binding of bovine 14-3-3 zeta to phospho-Bad peptide; TR-FRET 14-3-3zeta/Dy647-pBad peptide displacement, 1 h; inhibition, % at 21.7 µM; P63103; hit rate 0.71% among 220,000;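 active means inhibition above about 70%, limit read from the data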;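 further: 0% = full 14-3-3 plus peptide FRET controls and 100% = background without 14-3-3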
Target sequence (P63103 whole entry, looked up): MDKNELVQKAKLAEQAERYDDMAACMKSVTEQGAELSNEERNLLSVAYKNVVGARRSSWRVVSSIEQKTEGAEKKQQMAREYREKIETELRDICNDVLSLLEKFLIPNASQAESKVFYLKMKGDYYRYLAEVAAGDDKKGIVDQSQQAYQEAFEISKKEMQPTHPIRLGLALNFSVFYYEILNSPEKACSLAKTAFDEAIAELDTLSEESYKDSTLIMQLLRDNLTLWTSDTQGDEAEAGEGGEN
EBV gp42 inh = inhibitors of Epstein-Barr virus glycoprotein 42 | AID 1085 | hit rate 0.42% among 220,000 | Q1HVG2 | inhibition, % (tested at 21.74 µM) | Fluorescence polarization binding assay, mP read-out; in the data active means inhibition above about 50%
Target sequence (Q1HVG2 whole entry, looked up): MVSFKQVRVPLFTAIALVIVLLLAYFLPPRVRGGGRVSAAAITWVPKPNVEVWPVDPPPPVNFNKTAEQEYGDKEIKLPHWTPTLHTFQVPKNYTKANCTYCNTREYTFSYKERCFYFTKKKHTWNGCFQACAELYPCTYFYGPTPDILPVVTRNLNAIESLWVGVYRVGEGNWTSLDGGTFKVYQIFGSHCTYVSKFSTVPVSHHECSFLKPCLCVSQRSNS
WT yeast gro inh = growth inhibition of WT yeast, mitochondrial fusion screen | mitochondrial fusion phenotypic screen, WT strain | inhibition, % at 10 µM | hit rate 2.1% among 190,000 | AID 1362; in the data active means inhibition above about 58%; tested in S. cerevisiae
The depositor's hits bear a star; . = not tested or not shown; ! = not confirmed by another sample; [ ] = dose if it differs, or a comment.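 How the source made its calls, unless noted: active means inhibition above about 30% (limit read from the data); inactive means the rest.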

SMILES | RBBP9 inh | eIF4E 4G PPI | NCF1 inh | 14-3-3 Bad inh | EBV gp42 inh | WT yeast gro inh
Nc1ccccc1-c1nc2ccccc2s1 | -4.2 | 10.2 | -14.7 | 72.8* | -10.4 | -22.1
O=c1c(-c2ccccc2)coc2c(CN3CCCC3)c(O)ccc12 | -0.9 | 75.7* | -12.1 | -14.1 | -14.8 | -9.2
c1ccc2c(c1)nc(NCc1ccc3c(c1)OCO3)n2CCN1CCOCC1 | -2.5 | 1.8 | -19.7 | -2.9 | -3.6 | -1.3
C[n+]1ccc(/C=C/c2ccccc2O)c2ccccc21 | 0.2 | 8.3 | 2.6 | 2.1 | -21.4 | 64.6*
CCN1/C(=N\N)c2cccc3cccc1c23 | -3.9 | -4.6 | -55.2 | -1.2 | 23.9 | 9.4
NC(=O)c1cnn(-c2cc(Oc3ccccc3)ncn2)c1N | -2.4 | -3.5 | -3.1 | -6.3 | -12.0 | -22.2
CCOC(=O)Nc1ccc(C)cc1NC(=O)OCC | -6.1 | 8.1 | -13.0 | 8.5 | -8.4 | -0.1
Cc1ccc(C2(c3ccc(C)cc3)CC2C(=O)NCc2cccnc2)cc1 (stereo not drawn) | -1.3 | 3.7 | 1.0 | 1.5 | -7.9 | -4.3
O=C(Nc1ccc(S(=O)(=O)Nc2ncccn2)cc1)c1ccc(N2CCCC2=O)cc1 | 3.5 | -3.3 | -27.6 | -0.4 | -18.8 | .
Cc1cc(C)nc(N/N=C/c2sccc2C)n1 | 2.4 | -3.0 | -6.2 | -10.4 | -1.0 | 17.0
CC(C)(C)N1OC2CC1c1nc3ccccc3n1C2 (stereo not drawn) | . | -5.8 | 50.4* | -3.5 | -5.4 | .
CCCOP(=O)(OCCC)C(Nc1cccc(C(F)(F)F)c1)c1ccc(C)cc1 (stereo not drawn) | 4.5 | -9.3 | -5.2 | -3.0 | -4.0 | 75.4*
Nc1ccc2nc3c(=O)n(C4CCCCC4)c(=O)[nH]c3nc2c1 | 9.0 | 5.8 | -15.1 | -3.4 | 151.7* | .
Cc1ccc(/C=N/n2cnc3sc(-c4ccccc4)cc3c2=O)o1 | -4.9 | 5.4 | -10.1 | 5.5 | -7.0 | 86.0*
Cc1ccc(C2CC(c3cccs3)=NN2C(=O)c2ccc(Br)o2)cc1 (stereo not drawn) | -2.5 | -15.2 | -18.6 | -14.1 | -3.3 | 64.2*
CCC(=O)Nc1cc(C(=O)OCC(=O)c2ccccc2)ccc1C | -5.7 | 0.2 | -4.1 | 10.6 | -16.7 | -10.7
CN1C=CC2=C(C#N)C(N)C(C#N)(C#N)C(c3ccccc3)C2C1 (stereo not drawn) | -1.8 | 5.7 | -3.2 | -6.5 | 62.6* | -2.1
C/C(=N\O)c1ncc(C(F)(F)F)cc1Cl | -4.8 | -1.0 | -4.6 | -8.3 | -9.2 | 3.1
COc1nc(SC)nc(Cl)c1Cc1ccc(OC(C)C)cc1 | 2.8 | 8.6 | -5.3 | 14.6 | -2.1 | 58.6*
CC(C)(C)NC(=O)COC(=O)c1ccccc1C(=O)c1ccccc1 | -2.1 | 6.2 | 2.0 | 7.2 | -12.5 | -19.8
CCCOc1ccc(Cc2c(Cl)nc(SC)nc2N(C)C)cc1 | -13.0 | -2.0 | -1.4 | -4.9 | -3.6 | 63.7*
O=C(COc1ccc(Cl)cc1Cl)c1ccc[nH]1 | -6.3 | 2.1 | -8.9 | -1.1 | -7.5 | .
O=C(COc1ccc(Br)cc1)Nc1ccncc1 | -9.6 | 3.2 | -11.5 | 0.2 | -4.5 | 17.2
CCCCN(CCCC)CCNC(=O)CSCc1ccc(C)cc1 | -6.4 | -3.1 | -4.7 | 24.7 | 6.8 | -5.3
O=C1C(=O)c2ccc(-c3ccccc3)cc2-c2ccccc21 | 2.4 | 2.7 | 5.8 | 14.5 | -12.2 | 78.0
SMILES | RBBP9 inh | eIF4E 4G PPI | NCF1 inh | 14-3-3 Bad inh | EBV gp42 inh | WT yeast gro inh
Cc1ccc(NC(=O)CCSCCC(=O)Nc2ccc(C)c(C)c2)cc1C | -12.4 | -1.5 | -51.8 | 8.7 | -31.5 | 3.2
O=C(O)CN(c1ccccc1[N+](=O)[O-])S(=O)(=O)c1ccccc1 | 3.8 | -0.8 | -7.1 | -13.9 | -22.8 | -7.9
CC/C(=N\NC(=S)Nc1cc(C)ccc1C)c1ccc(OC(F)F)cc1 | -7.9 | -5.2 | -3.9 | -19.2 | 4.1 | 66.5*
CCOc1ccc(N2C(=O)CC(Sc3nc(C)cc(C)n3)C2=O)cc1 (stereo not drawn) | 3.6 | 1.1 | 4.0 | -4.7 | 0.7 | -5.6
Cc1c(Cl)cccc1NC(=S)N(Cc1cccs1)C1CCCC1 | 4.5 | -1.6 | -2.7 | 14.7 | -3.3 | 67.0*
Cc1ccc(OCC(=O)NNc2c3ccccc3nc3ccccc23)cc1 | -2.2 | -6.9 | 30.4* | 16.6 | 16.6 | 35.9
CSc1ncccc1C(=O)Nc1ccc(S(=O)(=O)NC2=NCCCCC2)cc1 | 0.3 | -0.9 | -10.9 | -6.4 | -3.2 | 3.7
O=C(c1ccc(Cl)cc1)C1C2C(=O)N(c3ccccc3)C(=O)C2C2CCCN21 (stereo not drawn) | -6.1 | -14.2 | -13.2 | 6.6 | 81.3* | 15.8
COc1ccc(-c2nc3c(=O)n(C)c(=O)[nH]c3n2CCc2ccccc2)cc1 | -2.0 | -1.1 | -6.2 | 3.6 | 0.0 | -5.3
CCOC(=O)c1c(NC(=O)c2cccs2)sc2c1CCN(C(=O)OCC)C2 | 4.3 | -0.8 | -39.4 | -4.6 | -15.6 | 63.3*
CC(C)CCN(C(=S)Nc1cccc(F)c1)C(C)c1cccs1 (stereo not drawn) | -7.1 | -0.9 | -24.6 | -3.2 | -27.9 | 59.4*
COc1ccccc1NC(=O)CN1CCN(CC(=O)Nc2ccc(OCc3ccccc3)cc2)CC1 | -6.1 | 9.2 | -14.7 | -4.3 | -8.2 | 66.5*
CN(Cc1cc2ccccc2[nH]c1=O)S(C)(=O)=O | 1.2 | 1.1 | 0.9 | 3.1 | 17.6 | 14.2
COC(=O)/C(=C(/F)Sc1cc(C)c(O)c(C)c1)C(F)(F)F | 7.8 | 19.6 | -7.1 | 9.3 | -10.0 | 94.1*
CCCn1c(SCC(=O)c2[nH]c(C)c(C(C)=O)c2C)n[nH]c1=O | -12.5 | 0.9 | 3.4 | -2.2 | -20.6 | .
CCCC(=O)NC(=S)Nc1cccc(Cl)c1N1CCCCC1 | -8.9 | -0.9 | 6.0 | 12.4 | -8.7 | 60.1*
CCc1ccccc1N(CC)C(=O)CCc1nc(-c2ccc(C)cc2)no1 | -5.1 | 2.9 | 4.2 | 6.5 | -18.9 | 72.3*
COc1c(C(=O)Nc2ccc(Cc3ccncc3)cc2)ccc2ccccc12 | -9.5 | -3.8 | -2.3 | 1.3 | 3.6 | 68.4*
CC(=O)N1N=C(c2cccs2)CC1c1ccc(C)o1 (stereo not drawn) | -4.4 | 1.3 | -4.8 | 11.6 | -2.6 | 10.7
Cn1c(O)c(N=NC(=O)c2cc(-c3cccs3)nc3ccccc23)c2ccccc21 | -10.7 | 2.7 | -11.6 | -7.3 | 10.6 | -3.6
CC(C)(C)NC(=O)NC(=O)CN1CCN(c2ccccc2)CC1 | -5.3 | 2.5 | -6.0 | -7.7 | -13.1 | -1.5
Cn1cccc1Cc1nnc(SCC(N)=O)n1CCc1ccccc1 | -1.3 | -2.1 | 89.2* | -7.5 | -7.6 | 3.3
O=C(Cn1cc2c(n1)CCCC2)NCc1ccccn1 | 6.3 | -7.9 | 48.5* | 2.3 | 52.7* | 0.6
